Source: ChEMBL document CHEMBL1123382, “Potential tumor- or organ-imaging agents. 27. Polyiodinated 1,3-disubstituted and 1,2,3-trisubstituted triacylglycerols” (J Med Chem, 1986)
Where “and” joins values, the source holds several entries; their conditions need not be identical. Identical values can stand only once.

How the values were obtained:
[1] = system: Rattus norvegicus; test: Compound was evaluated for the lipid soluble radioactivity extracted from rat plasma at 24 hr after intravenous administration.; format: functional
Method in brief: (§1)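 Liver and plasma taken 0.5 or 24 h after iv dosing of 125I-labeled compound in rats (n = 3-5). Extracted by a modified Folch procedure; value is % lipid (CHCl3/MeOH)-extractable radioactivity ± SEM. Extracts run on TLC in hexane/ethyl acetate 5:2 against unlabeled standard, then 1-cm strips counted to give % parent compound.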

[2] = system: Rattus norvegicus; test: Compound was evaluated for the lipid soluble radioactivity extracted from rat liver at 0.5 hr after intravenous administration.; format: functional; method in brief: as §1
[3] = system: Rattus norvegicus; test: Compound was evaluated for the lipid soluble radioactivity extracted from rat liver at 24 hr after intravenous administration.; format: functional; method in brief: as §1
[4] = system: Rattus norvegicus; test: Liver radioactivity after iv administration of compound (5 min) in rats; format: functional, organism-based
Method in brief: (§2)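 Rats (3-5 per time point) dosed iv with about 5-30 μCi (9-83 μg) of 125I-labeled compound in saline containing Tween-20. Killed by exsanguination under ether at 5 min, 30 min or 24 h. Liver removed, minced, blotted and counted. Values are % administered dose per organ, based on each animal's actual liver weight, ± SEM.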

[5] = system: Rattus norvegicus; test: Compound (125I labeled) was evaluated for the total radioactivity in low-density lipoprotein, at 30 min after intravenous administration.; format: functional
Method in brief: (§3)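 Rat plasma taken 5 or 30 min after iv dosing of 125I-labeled compound (saline/Tween-20) and run on polyacrylamide gel electrophoresis. Gels sectioned and each section gamma-counted. Radioactivity in each band (stacking gel, lipoproteins, albumin, below-albumin) is given as % of total radioactivity applied to the gel.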

[6] = system: Rattus norvegicus; test: Biodistribution in Rat liver after 24 hours of iv administration; format: ADME, organism-based; details: in vivo
Method in brief: (§4)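 125I-labeled compound solubilized in normal saline with Tween-20 and given iv to rats, about 5-30 μCi (9-83 μg) per animal. Three to five rats per time point. Rats killed by exsanguination under ether anesthesia at 5 min, 30 min or 24 h. Organs minced, blotted free of blood and counted for radioiodine. Lines with "per g" are % administered dose per gram ± SEM.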

[7] = system: Rattus norvegicus; test: Biodistribution in Rat heart after 30 minutes of iv administration; format: ADME, organism-based; details: in vivo, 0.5 h; method in brief: as §4
[8] = system: Rattus norvegicus; test: Compound (125I labeled) was evaluated for the total radioactivity in high-density lipoprotein 5 min after intravenous administration.; format: functional; method in brief: as §3
[9] = system: Rattus norvegicus; test: Biodistribution in Rat lung after 24 hours of iv administration; format: ADME, organism-based; details: in vivo; method in brief: as §4
[10] = system: Rattus norvegicus; test: Compound (125I labeled) was evaluated for the total radioactivity in low-density lipoprotein 5 min after intravenous administration.; format: functional; set-up: concentration or dose not given beside the values; method in brief: as §3
[11] = system: Rattus norvegicus; test: Compound (125I labeled) was evaluated for the total radioactivity in albumin 5 min after intravenous administration.; format: functional; set-up: concentration or dose not given beside the values; method in brief: as §3
[12] = system: Rattus norvegicus; test: Compound (125I labeled) was evaluated for the total radioactivity in stacking gel at 30 min after intravenous administration.; format: functional; method in brief: as §3
[13] = system: Rattus norvegicus; test: Compound (125I labeled) was evaluated for the total radioactivity in high-density lipoprotein, at 30 min after intravenous administration.; format: functional; method in brief: as §3
[14] = system: Rattus norvegicus; test: (§5) Biodistribution in Rat liver after 30 minutes of iv administration; format: ADME, organism-based; details: in vivo, 0.5 h; method in brief: as §4
[15] = system: Rattus norvegicus; test: Liver radioactivity after iv administration of compound (24 h) in rats; format: functional, organism-based; method in brief: as §2
[16] = system: Rattus norvegicus; test: Biodistribution in Rat heart after 24 hours of iv administration; format: ADME, organism-based; details: in vivo; method in brief: as §4
[17] = system: Rattus norvegicus; test: Compound was evaluated for the lipid soluble radioactivity extracted from rat plasma at 0.5 hr after intravenous administration.; format: functional; method in brief: as §1
[18] = system: Rattus norvegicus; test: as §5; format: ADME, organism-based; details: in vivo, 0.5 h; method in brief: as §4; remark: listed apart in the source
[19] = system: Rattus norvegicus; test: Biodistribution in Rat lung after 30 minutes of iv administration; format: ADME, organism-based; details: in vivo, 0.5 h; method in brief: as §4
[20] = system: Rattus norvegicus; test: Biodistribution in Rat heart after 5 minutes of iv administration; format: ADME, organism-based; details: in vivo; method in brief: as §4
[21] = system: Rattus norvegicus; test: Compound (125I labeled)was evaluated for the total radioactivity in stacking gel 5 min after intravenous administration.; format: functional; method in brief: as §3
[22] = system: Rattus norvegicus; test: Biodistribution in Rat blood after 24 hours of iv administration; format: ADME, organism-based; details: in vivo; method in brief: as §4
[23] = system: Rattus norvegicus; test: Evaluated for the total radioactivity in below albumin at 30 min after intravenous administration.; format: functional; method in brief: as §3
[24] = system: Rattus norvegicus; test: Compound (125I labeled) was evaluated for the total radioactivity in albumin at 30 min after intravenous administration.; format: functional; set-up: concentration or dose not given beside the values; method in brief: as §3
[25] = system: Rattus norvegicus; test: Biodistribution in Rat liver after 5 minutes of iv administration; format: ADME, organism-based; details: in vivo; method in brief: as §4
[26] = system: Rattus norvegicus; test: Biodistribution in Rat blood after 5 minutes of iv administration; format: ADME, organism-based; details: in vivo; method in brief: as §4
[27] = system: Rattus norvegicus; test: Biodistribution in Rat blood after 30 minutes of iv administration; format: ADME, organism-based; details: in vivo, 0.5 h; method in brief: as §4
[28] = system: Rattus norvegicus; test: Liver radioactivity after iv administration of compound (30 min) in rats; format: functional, organism-based; method in brief: as §2
[29] = system: Rattus norvegicus; test: Biodistribution in Rat lung after 5 minutes of iv administration; format: ADME, organism-based; details: in vivo; method in brief: as §4
[30] = system: Rattus norvegicus; test: Biodistribution in Rat lung after 30 minutes of iv administration; per g of tissue; format: ADME, organism-based; details: in vivo, 0.5 h; method in brief: as §4
[31] = system: Rattus norvegicus; test: Biodistribution in Rat heart after 5 minutes of iv administration; per g of tissue; format: ADME, organism-based; details: in vivo; method in brief: as §4
[32] = system: Rattus norvegicus; test: Biodistribution in Rat lung after 5 minutes of iv administration; per g of tissue; format: ADME, organism-based; details: in vivo; method in brief: as §4
[33] = system: Rattus norvegicus; test: Biodistribution in Rat lung after 24 hours of iv administration; per g of tissue; format: ADME, organism-based; details: in vivo; method in brief: as §4
[34] = system: Rattus norvegicus; test: Biodistribution in Rat blood after 5 minutes of iv administration; per g of tissue; format: ADME, organism-based; details: in vivo; method in brief: as §4
[35] = system: Rattus norvegicus; test: (§6) Biodistribution in Rat liver after 30 minutes of iv administration; per g of tissue; format: ADME, organism-based; details: in vivo, 0.5 h; method in brief: as §4
[36] = system: Rattus norvegicus; test: Compound (125I labeled) was evaluated for the total radioactivity in stacking gel 5 min after intravenous administration.; format: functional; method in brief: as §3
[37] = system: Rattus norvegicus; test: Biodistribution in Rat liver after 5 minutes of iv administration; per g of tissue; format: ADME, organism-based; details: in vivo; method in brief: as §4
[38] = system: Rattus norvegicus; test: as §6; format: ADME, organism-based; details: in vivo, 0.5 h; method in brief: as §4; remark: listed apart in the source
[39] = system: Rattus norvegicus; test: Biodistribution in Rat heart after 30 minutes of iv administration; per g of tissue; format: ADME, organism-based; details: in vivo, 0.5 h; method in brief: as §4
[40] = system: Rattus norvegicus; test: Biodistribution in Rat blood after 24 hours of iv administration; per g of tissue; format: ADME, organism-based; details: in vivo; method in brief: as §4
[41] = system: Rattus norvegicus; test: Biodistribution in Rat blood after 30 minutes of iv administration; per g of tissue; format: ADME, organism-based; details: in vivo, 0.5 h; method in brief: as §4
[42] = system: Rattus norvegicus; test: Biodistribution in Rat liver after 24 hours of iv administration; per g of tissue; format: ADME, organism-based; details: in vivo; method in brief: as §4
[43] = system: Rattus norvegicus; test: Biodistribution in Rat heart after 24 hours of iv administration; per g of tissue; format: ADME, organism-based; details: in vivo; method in brief: as §4
[44] = system: Rattus norvegicus; test: Compound (125I labeled)was evaluated for the total radioactivity in low-density lipoprotein 5 min after intravenous administration.; format: functional; method in brief: as §3

Biodistribution [30]	Compound	Extracted [1]	Parent compound [1]	Extracted [2]	Parent compound [2]	Extracted [3]	Parent compound [3]	Radioactivity [4]	Total radioactivity [5]	Total radioactivity [8]	Total radioactivity [10]	Total radioactivity [11]	Total radioactivity [12]	Total radioactivity [13]	Radioactivity [15]	Extracted [17]	Parent compound [17]	Total radioactivity [23]	Total radioactivity [24]	Radioactivity [28]	further results
	CCC(Cc1c(I)cc(I)c(N)c1I)C(=O)OCC(COC(=O)C(CC)Cc1c(I)cc(I)c(N)c1I)OC(=O)C(CC)Cc1c(I)cc(I)c(N)c1I (centres undefined)	83.4%	75.1%	89%	92.9%	91.7%	92.3%	22.4	27%	48.2%	33.4%	2.9%	9.9%	55.8%	66.8	90.5%	89.1%	0.3% and 1.9%	5.3%	26	Biodistribution [6]: 0.18% and 9.19%; Biodistribution [7]: 0.39%; Biodistribution [9]: 0.58%; Biodistribution [14]: 2.79%; Biodistribution [16]: 0.1%; Biodistribution [18]: 2.79%; Biodistribution [19]: 0.67%; Biodistribution [20]: 0.97%; Total radioactivity [21]: 15.2%; Biodistribution [22]: 0.14%; Biodistribution [25]: 0.87% and 3.57%; Biodistribution [26]: 6.95%; Biodistribution [27]: 3.31%; Biodistribution [29]: 1.49%
0.94%	CCCCCCCCCCCCCCCC(=O)OC(COC(=O)CCc1c(I)cc(I)c(N)c1I)COC(=O)CCc1c(I)cc(I)c(N)c1I	63.7%	80%	86.2%	94.2%	83.1%	88%	43.1	40.6%	52.8%	27.8%	5%	19%	36.3%	14.7	62.9%	90.6%	0.2% and 1.2%	2.8%	38.4	Biodistribution [31]: 0.43%; Biodistribution [32]: 0.75%; Biodistribution [33]: 0.21%; Biodistribution [34]: 3.48%; Biodistribution [35]: 5.82%; Total radioactivity [36]: 14.2%; Biodistribution [37]: 0.5% and 6.19%; Biodistribution [38]: 5.82%; Biodistribution [39]: 0.56%; Biodistribution [40]: 0.31%; Biodistribution [41]: 4.25%; Biodistribution [42]: 0.29% and 2.19%; Biodistribution [43]: 0.42%
0.73%	CCCCCCCCCCCCCCCC(=O)OC(COC(=O)Cc1c(I)cc(I)c(N)c1I)COC(=O)Cc1c(I)cc(I)c(N)c1I	67%	60.8%	90.5%	89.5%	80.1%	68.8%	38.8	35.1%	34.7%		4.5%	16.6%	42%	10.3	82.7%	82.8%	3.2% and 2.4%	3.9%	57.2	Total radioactivity [44]: 39%; Biodistribution [31]: 0.64%; Biodistribution [32]: 1.13%; Biodistribution [33]: 0.13%; Biodistribution [34]: 4.75%; Biodistribution [35]: 7.62%; Total radioactivity [36]: 18.7%; Biodistribution [37]: 0.54% and 5.53%; Biodistribution [38]: 7.62%; Biodistribution [39]: 0.32%; Biodistribution [40]: 0.12%; Biodistribution [41]: 2.62%; Biodistribution [42]: 0.11% and 1.39%; Biodistribution [43]: 0.05%
